For series [1], the target named is T1, Nuclear factor erythroid 2-related factor 2 (Mus musculus) (UniProt Q60795).
T1 sequence (whole entry): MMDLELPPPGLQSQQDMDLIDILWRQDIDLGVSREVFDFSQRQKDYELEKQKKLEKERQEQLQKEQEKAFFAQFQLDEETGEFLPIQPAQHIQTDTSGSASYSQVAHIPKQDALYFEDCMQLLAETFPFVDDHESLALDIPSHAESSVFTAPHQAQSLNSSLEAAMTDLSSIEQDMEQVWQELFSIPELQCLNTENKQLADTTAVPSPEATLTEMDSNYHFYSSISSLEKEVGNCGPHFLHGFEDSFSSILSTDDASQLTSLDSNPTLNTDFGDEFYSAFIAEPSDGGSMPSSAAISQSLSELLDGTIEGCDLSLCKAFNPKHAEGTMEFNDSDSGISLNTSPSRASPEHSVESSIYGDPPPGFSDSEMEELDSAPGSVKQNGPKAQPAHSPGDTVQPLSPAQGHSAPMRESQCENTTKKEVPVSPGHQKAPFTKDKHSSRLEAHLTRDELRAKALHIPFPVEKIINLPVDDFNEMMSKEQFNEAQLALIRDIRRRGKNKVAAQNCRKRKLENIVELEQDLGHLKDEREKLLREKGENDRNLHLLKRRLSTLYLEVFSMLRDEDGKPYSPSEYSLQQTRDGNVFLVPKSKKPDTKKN
Description: Activation of Nrf2 in mouse BV-2 cells assessed as increase in HO-1 level at 0.3 to 10 uM incubated for 12 hrs by Western blot analysis relative to control. The format is cell-based. The procedure, abridged: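 BV-2 cells treated for 12 h; HO-1, GCLM, GCLC protein by Western blot, normalized to β-actin; at least duplicate cultures, fold induction over untreated control ± SEM; paired t test.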

A short description of series [2]: Cytotoxicity against mouse BV2 cells assessed as cell viability at 10 uM incubated for 6 hrs by CCK-8 assay relative to control. The format is cell-based, BV-2. The settings on record: read-out: Activity. An outline of the steps:
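BV-2 cells exposed to compound for 6 h, then viability measured; percent survival reported.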
For orientation: Tetrazolium assays rely on reduction of a dye to a coloured formazan, in cell work by metabolically active cells.

Series [3] has as its target T1, Nuclear factor erythroid 2-related factor 2 (Mus musculus). Description: Activation of Nrf2 in mouse BV-2 cells assessed as increase in nuclear Nrf2 level by Western blot analysis. Type of series: cell-based. The procedure, abridged: (§1)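 BV-2 microglia treated 0.3–10 μM; Nrf2 measured by Western blot in nuclear extracts and whole-cell lysates; at least duplicate cultures, averaged, expressed as fold of untreated control ± SEM; paired t test.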

Series [4] has the same target. Description: Activation of Nrf2 in mouse BV-2 cells assessed as increase in total Nrf2 level by Western blot analysis. The format is cell-based. An outline of the steps: as §1
For series [5] the target is unchanged. Description: Activation of Nrf2 in mouse BV-2 cells assessed as increase in total Nrf2 level at 0.3 uM by Western blot analysis relative to control. Type of series: cell-based. An outline of the steps:
as §1
For orientation: Immunoblotting shows a protein as a band on a membrane.

The target is the same in series [6]. Description: Activation of Nrf2 in mouse BV-2 cells assessed as increase in total Nrf2 level at 10 uM by Western blot analysis relative to control. Type of series: cell-based. An outline of the steps:
as §1

The target in series [7] is T2, Nuclear factor erythroid 2-related factor 2 (Homo sapiens) (UniProt Q16236).
T2 sequence (whole entry): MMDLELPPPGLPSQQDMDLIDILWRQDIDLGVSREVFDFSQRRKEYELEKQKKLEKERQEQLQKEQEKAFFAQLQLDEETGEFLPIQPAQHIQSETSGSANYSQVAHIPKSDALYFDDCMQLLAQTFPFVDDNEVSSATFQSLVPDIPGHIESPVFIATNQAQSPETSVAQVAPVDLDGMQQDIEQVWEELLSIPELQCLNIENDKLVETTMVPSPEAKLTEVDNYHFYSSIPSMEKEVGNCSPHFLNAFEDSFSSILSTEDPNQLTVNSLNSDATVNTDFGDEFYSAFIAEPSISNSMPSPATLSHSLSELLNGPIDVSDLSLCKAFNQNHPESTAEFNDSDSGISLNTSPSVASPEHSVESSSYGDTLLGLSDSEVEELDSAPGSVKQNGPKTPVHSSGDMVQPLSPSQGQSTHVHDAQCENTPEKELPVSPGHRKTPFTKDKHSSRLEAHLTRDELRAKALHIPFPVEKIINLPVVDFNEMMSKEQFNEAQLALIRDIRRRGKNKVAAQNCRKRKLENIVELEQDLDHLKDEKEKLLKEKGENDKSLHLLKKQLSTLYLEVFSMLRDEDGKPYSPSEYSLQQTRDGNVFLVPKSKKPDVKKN
Description: Activation of Nrf2 in human SH-SY5Y cells assessed as increase in GCLC level at 0.3 to 3 uM incubated for 6 to 24 hrs by Western blot analysis relative to control. The format is cell-based. An outline of the steps: (§2)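 SH-SY5Y neuroblastoma cells treated for 6 or 24 h, then harvested; NQO1, GCLM, GCLC protein by Western blot with β-actin loading control; at least duplicate cultures, averaged, fold of untreated control ± SEM; paired t test.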

Series [8] concerns BV-2. Description: Antiinflammatory activity in mouse BV2 cells assessed as reduction in LPS-induced iNOS level at 1 to 10 uM incubated for 6 hrs followed by LPS stimulation for 12 hrs by Western blot analysis. The format is functional, cell-based. An outline of the steps: (§3)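 BV-2 cells pretreated with compound 6 h, then stimulated with 1 μg/mL LPS for 12 h; protein and mRNA levels quantified relative to LPS-stimulated control; mean ± SD (n = 3); paired t test.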

For series [9], the system named is BV-2. Description: Antiinflammatory activity in mouse BV2 cells assessed as reduction in LPS-induced COX2 level at 1 to 10 uM incubated for 6 hrs followed by LPS stimulation for 12 hrs by Western blot analysis. The format is functional, cell-based. An outline of the steps:
as §3

Series [10] has as its system BV-2. Description: Antiinflammatory activity in mouse BV2 cells assessed as reduction in LPS-induced iNOS expression at 3 to 10 uM incubated for 6 hrs followed by LPS stimulation for 12 hrs by RT-qPCR analysis. Type of series: functional, cell-based. The procedure, abridged: as §3
The subject of series [11] is BV-2. Description: Antiinflammatory activity in mouse BV2 cells assessed as reduction in LPS-induced IL-1beta expression at 3 to 10 uM incubated for 6 hrs followed by LPS stimulation for 12 hrs by RT-qPCR analysis. The format is functional, cell-based. The procedure, abridged:
as §3

The test system of series [12] is BV-2. Description: Antiinflammatory activity in mouse BV2 cells assessed as reduction in LPS-induced NO production at 1 to 10 uM incubated for 24 hrs by ELISA. Type of series: functional, cell-based. The procedure, abridged: (§4)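 BV-2 cells given compound together with 1 μg/mL LPS for 24 h; mediator levels expressed relative to LPS-stimulated control ± SEM; at least duplicate cultures; paired t test.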
For orientation: ELISA stands for enzyme-linked immunosorbent assay.

Series [13] relates to BV-2. Description: Antiinflammatory activity in mouse BV2 cells assessed as reduction in LPS-induced IL-6 production incubated for 24 hrs by ELISA. Type of series: functional, cell-based. An outline of the steps:
as §4

The test system of a further series is Mus musculus. Description: Protection against MPTP-induced DAergic neurotoxicity in C57BL/6 mouse model of Parkinson's disease assessed as reduction in SNpc microglial activation by measuring Iba1 fluorescent intensity at 20 mg/kg/day, administered for 7 consecutive days by TH/Iba1 double immunostaining-based assay. The settings on record: in the assay text read “administered for 3 consecutive days” for “administered for 7 consecutive days”. The format is functional, organism-based. The procedure, abridged: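 Double immunofluorescence for TH and Iba-1 on coronal substantia nigra sections 10 days after i.p. MPTP; relative Iba-1 intensity compared, n = 9 per group; mean ± SEM; one-way ANOVA with Tukey's test.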

Series [14] concerns the target T2, Nuclear factor erythroid 2-related factor 2 (Homo sapiens). Description: Activation of Nrf2 in human SH-SY5Y cells assessed as increase in GCLM level incubated for 6 to 24 hrs by Western blot analysis. The format is cell-based. An outline of the steps:
as §2

For series [15] the target is unchanged. Description: Activation of Nrf2 in human SH-SY5Y cells assessed as increase in GCLC level incubated for 6 to 24 hrs by Western blot analysis. Type of series: cell-based. An outline of the steps: as §2

The source made the active and inactive calls. The calls are words filed in the database; no cut-off is given here.

Regarding `COc1ccccc1OS(=O)(=O)/C=C/c1ccccc1Cl`, the fold change (FC) was found to be 10.3 in series [1], 3.3 in series [5], 6.7 in series [6] and 1.5 in series [7]. In addition, the viability at 6 h, 10 µM in series [2] is 95.9%. The Activity entry (in [3]; in [4]; in the series on BV-2 [13]; in [14]; in [15]) was “Dose-dependent effect” in each case. Moreover, the result in the series on BV-2 [8], in the series with BV-2 [9], in the series with BV-2 [10], with BV-2 [11], in the series with BV-2 [12] and in the series with Mus musculus was Active.

The values are drawn from ChEMBL document CHEMBL4304782, “Antioxidant, Anti-inflammatory, and Neuroprotective Effects of Novel Vinyl Sulfonate Compounds as Nrf2 Activator” (ACS Med Chem Lett, 2019).
